Read-outs that look alike come from different tables or passages of the source.
Tests used:
MDR1 = MDR1 (Homo sapiens, UniProt P08183); test: MDR1 inhibition, membrane vesicles; type: in vitro ADME; details: 1, 5, 10, 50, and 100 μM
[1] = test system: PC3 human prostate cancer xenografts; test: Contrast-enhanced MRI of PC3 prostate tumor xenografts in rats; type: in vivo, rat; details: PC3 tumors in rats, 3 T, n = 6
How it was run: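 Male rats carried subcutaneous flank xenografts of 4 × 10⁶ PC3 or 8 × 10⁶ LNCaP cells in Matrigel-PBS (1:1) and were imaged once tumours exceeded 100 mm³. Scans used 1 mm slices, 2 averages and a 128 × 128 matrix. The same tumour-bearing rats were reused across agents and doses, with a clinical Gd agent at 0.1 mmol Gd/kg as comparator.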

CAV1.2 = CAV1.2 (Homo sapiens, UniProt Q13936); test: SAFETYscan E/IC50 assay, CAV1.2; type: biochemical; details: concentration range 0.005 to 100 μM
How it was run: (§1)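 Contract-laboratory in vitro panel of 78 targets, run in agonist and/or antagonist modes under provider SOPs over 0.005 to 100 μM. Panel formats included enzyme fragment complementation, FLIPR-based cellular assays, kinase binding and enzymatic assays.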

MAOA = MAOA (Homo sapiens, UniProt P21397); test: SAFETYscan E/IC50 assay, MAOA; type: biochemical; details: concentration range 0.005 to 100 μM
How it was run: as §1

Excretion in SD rats = type: in vivo, rat
How it was run: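 Non-GLP study in SD rats given a single IV dose of 0.1 mmol/kg. One group (3/sex) gave urine and feces predose and at 0–4, 4–8, 8–24, 24–48, 48–72, 72–96, 96–120 and 120–144 h. A second group with conscious biliary cannulation gave bile 30 min predose and at 0–1, 1–2, 2–4, 4–6 and 6–8 h. Gd was measured by ICP-MS.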

[2] = Gd remaining in rat tissues after toxicity study; type: in vivo; details: for Measured Concentration of Gd, Mean: day 29, ICP-MS
How it was run: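 Femur, abdominal skin, liver, brain, quadriceps, lung, heart, kidney, spleen, colon and jejunum were collected, and residual Gd was measured by ICP-MS.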

CYP1A2 = CYP1A2 (Homo sapiens, UniProt P05177); details: 0.01, 0.1, 1, 10, and 100 μM, pooled human liver microsomes 0.5 mg/mL
CYP2B6 = details: human primary hepatocytes, 1, 10, and 100 μM
hERG = hERG (Homo sapiens, UniProt Q12809); details: HEK293, whole-cell patch clamp
[3] = rats, single dose 1.39 mmol/kg, day 15, ICP-MS

Chain of hERG (Q12809 whole entry): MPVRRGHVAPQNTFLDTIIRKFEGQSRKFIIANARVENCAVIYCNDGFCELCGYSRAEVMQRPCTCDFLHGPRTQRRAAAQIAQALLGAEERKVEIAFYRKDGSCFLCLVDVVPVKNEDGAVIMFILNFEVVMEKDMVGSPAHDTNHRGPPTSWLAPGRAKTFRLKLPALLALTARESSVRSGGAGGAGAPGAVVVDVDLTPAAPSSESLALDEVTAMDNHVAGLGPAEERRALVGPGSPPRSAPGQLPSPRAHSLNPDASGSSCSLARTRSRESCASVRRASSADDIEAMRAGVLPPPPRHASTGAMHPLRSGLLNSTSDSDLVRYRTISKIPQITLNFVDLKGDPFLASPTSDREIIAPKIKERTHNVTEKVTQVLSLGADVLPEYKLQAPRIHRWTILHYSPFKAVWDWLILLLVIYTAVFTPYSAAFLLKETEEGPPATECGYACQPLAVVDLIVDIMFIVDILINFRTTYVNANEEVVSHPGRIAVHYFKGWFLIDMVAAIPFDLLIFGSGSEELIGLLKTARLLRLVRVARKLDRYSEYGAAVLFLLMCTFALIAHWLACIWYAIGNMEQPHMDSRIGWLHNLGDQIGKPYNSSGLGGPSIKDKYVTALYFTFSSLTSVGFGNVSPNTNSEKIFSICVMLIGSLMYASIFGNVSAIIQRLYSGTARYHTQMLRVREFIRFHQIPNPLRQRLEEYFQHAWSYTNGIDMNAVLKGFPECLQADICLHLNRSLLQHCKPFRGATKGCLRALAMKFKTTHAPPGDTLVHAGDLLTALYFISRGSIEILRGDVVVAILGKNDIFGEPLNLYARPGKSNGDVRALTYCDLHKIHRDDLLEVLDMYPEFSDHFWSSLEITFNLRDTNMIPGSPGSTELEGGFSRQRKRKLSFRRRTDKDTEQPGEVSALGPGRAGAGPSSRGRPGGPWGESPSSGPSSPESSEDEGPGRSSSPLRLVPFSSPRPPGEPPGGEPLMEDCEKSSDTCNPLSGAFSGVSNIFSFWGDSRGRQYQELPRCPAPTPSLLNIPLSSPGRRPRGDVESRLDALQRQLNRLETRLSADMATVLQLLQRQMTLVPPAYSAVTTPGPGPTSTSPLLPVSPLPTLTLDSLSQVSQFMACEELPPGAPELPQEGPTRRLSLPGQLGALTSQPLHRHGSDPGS
Chain of CAV1.2 (P54289 957-1103): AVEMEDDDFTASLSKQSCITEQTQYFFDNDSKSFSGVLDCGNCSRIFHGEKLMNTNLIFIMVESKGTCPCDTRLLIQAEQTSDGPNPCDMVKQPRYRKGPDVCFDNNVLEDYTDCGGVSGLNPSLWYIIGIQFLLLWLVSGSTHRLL
Chain of CAV1.2 (Q08289 whole entry, further chain, the tested form may be a part): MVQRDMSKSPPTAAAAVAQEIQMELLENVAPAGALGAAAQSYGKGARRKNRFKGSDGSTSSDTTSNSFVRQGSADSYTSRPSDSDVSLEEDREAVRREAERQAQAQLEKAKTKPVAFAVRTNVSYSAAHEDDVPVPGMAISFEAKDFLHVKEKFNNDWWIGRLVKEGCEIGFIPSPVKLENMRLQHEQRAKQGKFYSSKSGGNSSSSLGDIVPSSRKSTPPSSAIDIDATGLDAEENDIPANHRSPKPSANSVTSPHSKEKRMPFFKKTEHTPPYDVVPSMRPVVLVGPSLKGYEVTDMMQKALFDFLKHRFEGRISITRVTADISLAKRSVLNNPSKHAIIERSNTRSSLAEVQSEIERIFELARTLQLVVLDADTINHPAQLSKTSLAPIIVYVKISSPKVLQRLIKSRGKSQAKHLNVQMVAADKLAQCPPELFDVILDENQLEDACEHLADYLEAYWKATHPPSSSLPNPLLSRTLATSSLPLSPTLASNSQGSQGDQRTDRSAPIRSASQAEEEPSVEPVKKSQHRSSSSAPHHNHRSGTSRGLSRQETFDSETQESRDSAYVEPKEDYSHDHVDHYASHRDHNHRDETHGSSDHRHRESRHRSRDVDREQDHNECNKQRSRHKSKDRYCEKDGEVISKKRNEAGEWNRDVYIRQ
Chain of CAV1.2 (Q13936 whole entry, the tested form may be a part): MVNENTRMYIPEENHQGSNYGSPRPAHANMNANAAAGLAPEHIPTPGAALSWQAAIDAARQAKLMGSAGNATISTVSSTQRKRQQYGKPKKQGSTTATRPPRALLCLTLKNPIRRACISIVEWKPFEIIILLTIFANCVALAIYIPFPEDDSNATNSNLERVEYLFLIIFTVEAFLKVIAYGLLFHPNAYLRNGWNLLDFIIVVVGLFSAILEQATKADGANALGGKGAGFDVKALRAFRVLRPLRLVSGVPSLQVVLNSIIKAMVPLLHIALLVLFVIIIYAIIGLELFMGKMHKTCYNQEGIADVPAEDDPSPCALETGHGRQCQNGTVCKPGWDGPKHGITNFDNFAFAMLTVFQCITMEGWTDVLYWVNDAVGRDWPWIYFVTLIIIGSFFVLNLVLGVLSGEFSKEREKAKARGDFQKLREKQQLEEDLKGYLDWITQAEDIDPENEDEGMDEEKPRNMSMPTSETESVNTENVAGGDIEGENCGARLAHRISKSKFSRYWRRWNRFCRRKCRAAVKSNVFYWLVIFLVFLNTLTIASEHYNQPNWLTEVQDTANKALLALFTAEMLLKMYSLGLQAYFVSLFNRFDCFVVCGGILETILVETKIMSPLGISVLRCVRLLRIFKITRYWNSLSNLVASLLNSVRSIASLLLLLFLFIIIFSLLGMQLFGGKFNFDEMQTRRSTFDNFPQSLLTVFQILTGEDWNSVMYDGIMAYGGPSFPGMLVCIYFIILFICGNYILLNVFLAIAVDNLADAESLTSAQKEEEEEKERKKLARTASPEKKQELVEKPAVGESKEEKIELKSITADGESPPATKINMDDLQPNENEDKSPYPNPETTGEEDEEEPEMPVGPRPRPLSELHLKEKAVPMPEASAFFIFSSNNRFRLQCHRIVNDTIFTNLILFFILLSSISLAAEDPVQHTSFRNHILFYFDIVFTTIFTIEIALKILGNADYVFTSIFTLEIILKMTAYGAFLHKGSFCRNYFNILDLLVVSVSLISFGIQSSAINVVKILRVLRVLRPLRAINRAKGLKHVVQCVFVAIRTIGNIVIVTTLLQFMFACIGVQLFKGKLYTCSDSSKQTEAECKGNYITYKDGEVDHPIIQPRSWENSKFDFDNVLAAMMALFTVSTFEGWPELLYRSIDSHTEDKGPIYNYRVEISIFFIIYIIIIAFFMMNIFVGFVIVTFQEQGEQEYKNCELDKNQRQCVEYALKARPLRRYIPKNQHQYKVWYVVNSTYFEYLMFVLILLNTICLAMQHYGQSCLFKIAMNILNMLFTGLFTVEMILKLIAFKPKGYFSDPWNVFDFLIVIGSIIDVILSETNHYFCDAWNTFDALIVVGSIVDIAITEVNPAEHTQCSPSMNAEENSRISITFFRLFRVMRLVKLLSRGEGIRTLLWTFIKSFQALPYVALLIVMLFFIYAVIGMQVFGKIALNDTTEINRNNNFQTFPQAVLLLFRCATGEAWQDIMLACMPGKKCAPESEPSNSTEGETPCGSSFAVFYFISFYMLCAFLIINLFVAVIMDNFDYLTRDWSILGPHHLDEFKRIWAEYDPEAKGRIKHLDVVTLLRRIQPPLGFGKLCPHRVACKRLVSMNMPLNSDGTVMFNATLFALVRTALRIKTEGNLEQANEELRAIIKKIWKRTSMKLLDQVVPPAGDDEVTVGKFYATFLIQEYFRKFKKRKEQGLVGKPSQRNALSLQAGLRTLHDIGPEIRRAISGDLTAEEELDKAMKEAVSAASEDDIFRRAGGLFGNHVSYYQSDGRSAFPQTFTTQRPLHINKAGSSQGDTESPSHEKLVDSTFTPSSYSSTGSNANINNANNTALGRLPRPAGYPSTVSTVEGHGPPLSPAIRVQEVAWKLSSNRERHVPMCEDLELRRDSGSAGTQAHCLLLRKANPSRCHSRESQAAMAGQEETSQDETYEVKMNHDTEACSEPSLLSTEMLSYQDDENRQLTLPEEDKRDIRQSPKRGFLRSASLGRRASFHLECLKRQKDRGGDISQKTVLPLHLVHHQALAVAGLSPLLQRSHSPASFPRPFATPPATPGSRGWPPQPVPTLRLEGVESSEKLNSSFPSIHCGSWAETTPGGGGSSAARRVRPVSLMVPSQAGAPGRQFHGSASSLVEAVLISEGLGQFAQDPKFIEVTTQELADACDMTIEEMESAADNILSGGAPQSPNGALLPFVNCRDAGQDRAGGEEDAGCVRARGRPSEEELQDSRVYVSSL
Chain of CAV1.2 (P54289 25-956): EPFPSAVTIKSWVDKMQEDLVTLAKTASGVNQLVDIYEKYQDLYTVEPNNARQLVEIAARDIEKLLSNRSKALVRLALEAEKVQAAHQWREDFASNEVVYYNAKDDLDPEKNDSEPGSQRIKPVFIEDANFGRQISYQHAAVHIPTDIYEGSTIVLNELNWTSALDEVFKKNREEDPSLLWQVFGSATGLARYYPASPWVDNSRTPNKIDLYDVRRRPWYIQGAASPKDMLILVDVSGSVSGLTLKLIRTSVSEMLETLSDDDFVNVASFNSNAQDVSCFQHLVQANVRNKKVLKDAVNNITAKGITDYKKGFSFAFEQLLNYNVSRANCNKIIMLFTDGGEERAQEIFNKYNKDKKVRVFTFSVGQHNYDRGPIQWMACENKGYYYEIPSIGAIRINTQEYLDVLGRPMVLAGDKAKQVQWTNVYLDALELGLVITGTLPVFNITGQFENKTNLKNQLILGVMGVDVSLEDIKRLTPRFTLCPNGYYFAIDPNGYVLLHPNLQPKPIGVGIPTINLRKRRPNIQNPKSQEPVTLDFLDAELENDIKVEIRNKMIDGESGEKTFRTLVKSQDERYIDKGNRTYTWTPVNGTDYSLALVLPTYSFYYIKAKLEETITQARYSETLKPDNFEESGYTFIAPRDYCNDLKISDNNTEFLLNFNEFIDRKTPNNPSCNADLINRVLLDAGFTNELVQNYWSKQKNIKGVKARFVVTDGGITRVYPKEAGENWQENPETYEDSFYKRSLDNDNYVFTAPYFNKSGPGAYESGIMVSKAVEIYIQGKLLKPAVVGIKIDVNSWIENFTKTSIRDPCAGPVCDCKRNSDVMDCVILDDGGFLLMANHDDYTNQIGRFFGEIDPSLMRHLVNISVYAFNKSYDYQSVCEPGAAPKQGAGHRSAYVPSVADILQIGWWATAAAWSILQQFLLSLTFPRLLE

ZD2-N3-Gd(HP-DO3A) [MT218]
inhibition of MDR1 transporter activity (MDR1): no inhibition potential | CNR ([1]; 0.02 mmol Gd/kg IV, 10 minutes postinjection): 2.67 ± 1.05 | CNR ([1]; 0.02 mmol Gd/kg IV, 30 minutes postinjection): 1.97 ± 0.67 | CNR ([1]; 0.04 mmol Gd/kg IV, 10 minutes postinjection): 5.94 ± 1.68 | CNR ([1]; 0.04 mmol Gd/kg IV, 30 minutes postinjection): 4.92 ± 0.79 | inhibition rate (CAV1.2): 15.58% | inhibition rate (MAOA): 10.21% | total excretion of injected Gd in bile, feces, and urine (Excretion in SD rats; SD rats, 0.1 mmol/kg single IV, within 6 days, ICP-MS): 100.01% ± 10.85% of the injected dose | injected dose excreted in urine (Excretion in SD rats; rats, single dose, within the first 8 hours postinjection): Greater than 80% | Measured Concentration of Gd, Mean ([2]; Female rat, Bone, 0.15 mmol/kg/d daily IV 2 weeks): 0.19 μg/g Tissue | Measured Concentration of Gd, Mean ([2]; Female rat, Bone, 0.46 mmol/kg/d daily IV 2 weeks): 1.13 μg/g Tissue | Measured Concentration of Gd, Mean ([2]; Female rat, Bone, 1.39 mmol/kg/d daily IV 2 weeks): 4.90 μg/g Tissue | Measured Concentration of Gd, Mean ([2]; Female rat, Brain, 0.15 mmol/kg/d daily IV 2 weeks): BQL | Measured Concentration of Gd, Mean ([2]; Female rat, Brain, 0.46 mmol/kg/d daily IV 2 weeks): 0.03 μg/g Tissue | Measured Concentration of Gd, Mean ([2]; Female rat, Brain, 1.39 mmol/kg/d daily IV 2 weeks): 0.40 μg/g Tissue | Measured Concentration of Gd, Mean ([2]; Female rat, Colon, 0.15 mmol/kg/d daily IV 2 weeks): 0.15 μg/g Tissue | Measured Concentration of Gd, Mean ([2]; Female rat, Colon, 0.46 mmol/kg/d daily IV 2 weeks): 1.02 μg/g Tissue | Measured Concentration of Gd, Mean ([2]; Female rat, Colon, 1.39 mmol/kg/d daily IV 2 weeks): 3.44 μg/g Tissue | Measured Concentration of Gd, Mean ([2]; Female rat, Heart, 0.15 mmol/kg/d daily IV 2 weeks): BQL | Measured Concentration of Gd, Mean ([2]; Female rat, Heart, 0.46 mmol/kg/d daily IV 2 weeks): 3.17 μg/g Tissue | Measured Concentration of Gd, Mean ([2]; Female rat, Heart, 1.39 mmol/kg/d daily IV 2 weeks): 1.85 μg/g Tissue | Measured Concentration of Gd, Mean ([2]; Female rat, Jejunum, 0.15 mmol/kg/d daily IV 2 weeks): 0.23 μg/g Tissue | Measured Concentration of Gd, Mean ([2]; Female rat, Jejunum, 0.46 mmol/kg/d daily IV 2 weeks): 0.73 μg/g Tissue | Measured Concentration of Gd, Mean ([2]; Female rat, Jejunum, 1.39 mmol/kg/d daily IV 2 weeks): 3.26 μg/g Tissue | Measured Concentration of Gd, Mean ([2]; Female rat, Kidney, 0.15 mmol/kg/d daily IV 2 weeks): 26.46 μg/g Tissue | Measured Concentration of Gd, Mean ([2]; Female rat, Kidney, 0.46 mmol/kg/d daily IV 2 weeks): 100.81 μg/g Tissue | Measured Concentration of Gd, Mean ([2]; Female rat, Kidney, 1.39 mmol/kg/d daily IV 2 weeks): 346.00 μg/g Tissue | Measured Concentration of Gd, Mean ([2]; Female rat, Liver, 0.15 mmol/kg/d daily IV 2 weeks): 0.31 μg/g Tissue | Measured Concentration of Gd, Mean ([2]; Female rat, Liver, 0.46 mmol/kg/d daily IV 2 weeks): 1.03 μg/g Tissue | Measured Concentration of Gd, Mean ([2]; Female rat, Liver, 1.39 mmol/kg/d daily IV 2 weeks): 4.11 μg/g Tissue | Measured Concentration of Gd, Mean ([2]; Female rat, Lung, 0.15 mmol/kg/d daily IV 2 weeks): 0.20 μg/g Tissue | Measured Concentration of Gd, Mean ([2]; Female rat, Lung, 0.46 mmol/kg/d daily IV 2 weeks): 1.27 μg/g Tissue | Measured Concentration of Gd, Mean ([2]; Female rat, Lung, 1.39 mmol/kg/d daily IV 2 weeks): 3.86 μg/g Tissue | Measured Concentration of Gd, Mean ([2]; Female rat, Muscle, 0.15 mmol/kg/d daily IV 2 weeks): 0.03 μg/g Tissue | Measured Concentration of Gd, Mean ([2]; Female rat, Muscle, 0.46 mmol/kg/d daily IV 2 weeks): 0.21 μg/g Tissue | Measured Concentration of Gd, Mean ([2]; Female rat, Muscle, 1.39 mmol/kg/d daily IV 2 weeks): 1.27 μg/g Tissue | Measured Concentration of Gd, Mean ([2]; Female rat, Skin, 0.15 mmol/kg/d daily IV 2 weeks): 0.14 μg/g Tissue | Measured Concentration of Gd, Mean ([2]; Female rat, Skin, 0.46 mmol/kg/d daily IV 2 weeks): 1.26 μg/g Tissue | Measured Concentration of Gd, Mean ([2]; Female rat, Skin, 1.39 mmol/kg/d daily IV 2 weeks): 4.56 μg/g Tissue | Measured Concentration of Gd, Mean ([2]; Female rat, Spleen, 0.15 mmol/kg/d daily IV 2 weeks): 0.32 μg/g Tissue | Measured Concentration of Gd, Mean ([2]; Female rat, Spleen, 0.46 mmol/kg/d daily IV 2 weeks): 1.41 μg/g Tissue | Measured Concentration of Gd, Mean ([2]; Female rat, Spleen, 1.39 mmol/kg/d daily IV 2 weeks): 4.69 μg/g Tissue | Measured Concentration of Gd, Mean ([2]; Male rat, Bone, 0.15 mmol/kg/d daily IV 2 weeks): 0.28 μg/g Tissue | Measured Concentration of Gd, Mean ([2]; Male rat, Bone, 0.46 mmol/kg/d daily IV 2 weeks): 0.70 μg/g Tissue | Measured Concentration of Gd, Mean ([2]; Male rat, Bone, 1.39 mmol/kg/d daily IV 2 weeks): 5.85 μg/g Tissue | Measured Concentration of Gd, Mean ([2]; Male rat, Brain, 0.15 mmol/kg/d daily IV 2 weeks): BQL | Measured Concentration of Gd, Mean ([2]; Male rat, Brain, 0.46 mmol/kg/d daily IV 2 weeks): 0.07 μg/g Tissue | Measured Concentration of Gd, Mean ([2]; Male rat, Colon, 0.15 mmol/kg/d daily IV 2 weeks): 0.18 μg/g Tissue | Measured Concentration of Gd, Mean ([2]; Male rat, Colon, 0.46 mmol/kg/d daily IV 2 weeks): 0.79 μg/g Tissue | Measured Concentration of Gd, Mean ([2]; Male rat, Colon, 1.39 mmol/kg/d daily IV 2 weeks): 3.92 μg/g Tissue | Measured Concentration of Gd, Mean ([2]; Male rat, Heart, 0.15 mmol/kg/d daily IV 2 weeks): 0.14 μg/g Tissue | Measured Concentration of Gd, Mean ([2]; Male rat, Heart, 0.46 mmol/kg/d daily IV 2 weeks): 1.72 μg/g Tissue | Measured Concentration of Gd, Mean ([2]; Male rat, Heart, 1.39 mmol/kg/d daily IV 2 weeks): 2.56 μg/g Tissue | Measured Concentration of Gd, Mean ([2]; Male rat, Jejunum, 0.15 mmol/kg/d daily IV 2 weeks): 0.17 μg/g Tissue | Measured Concentration of Gd, Mean ([2]; Male rat, Jejunum, 0.46 mmol/kg/d daily IV 2 weeks): 0.73 μg/g Tissue | Measured Concentration of Gd, Mean ([2]; Male rat, Jejunum, 1.39 mmol/kg/d daily IV 2 weeks): 3.72 μg/g Tissue | Measured Concentration of Gd, Mean ([2]; Male rat, Kidney, 0.15 mmol/kg/d daily IV 2 weeks): 15.15 μg/g Tissue | Measured Concentration of Gd, Mean ([2]; Male rat, Kidney, 0.46 mmol/kg/d daily IV 2 weeks): 70.70 μg/g Tissue | Measured Concentration of Gd, Mean ([2]; Male rat, Kidney, 1.39 mmol/kg/d daily IV 2 weeks): 519.85 μg/g Tissue | Measured Concentration of Gd, Mean ([2]; Male rat, Liver, 0.15 mmol/kg/d daily IV 2 weeks): 0.22 μg/g Tissue | Measured Concentration of Gd, Mean ([2]; Male rat, Liver, 0.46 mmol/kg/d daily IV 2 weeks): 1.96 μg/g Tissue | Measured Concentration of Gd, Mean ([2]; Male rat, Liver, 1.39 mmol/kg/d daily IV 2 weeks): 4.85 μg/g Tissue | Measured Concentration of Gd, Mean ([2]; Male rat, Lung, 0.15 mmol/kg/d daily IV 2 weeks): BQL | Measured Concentration of Gd, Mean ([2]; Male rat, Lung, 0.46 mmol/kg/d daily IV 2 weeks): 1.33 μg/g Tissue | Measured Concentration of Gd, Mean ([2]; Male rat, Lung, 1.39 mmol/kg/d daily IV 2 weeks): 4.83 μg/g Tissue | Measured Concentration of Gd, Mean ([2]; Male rat, Muscle, 0.15 mmol/kg/d daily IV 2 weeks): BQL | Measured Concentration of Gd, Mean ([2]; Male rat, Muscle, 0.46 mmol/kg/d daily IV 2 weeks): 0.22 μg/g Tissue | Measured Concentration of Gd, Mean ([2]; Male rat, Muscle, 1.39 mmol/kg/d daily IV 2 weeks): 1.15 μg/g Tissue | Measured Concentration of Gd, Mean ([2]; Male rat, Skin, 0.15 mmol/kg/d daily IV 2 weeks): 0.13 μg/g Tissue | Measured Concentration of Gd, Mean ([2]; Male rat, Skin, 0.46 mmol/kg/d daily IV 2 weeks): 0.95 μg/g Tissue | Measured Concentration of Gd, Mean ([2]; Male rat, Skin, 1.39 mmol/kg/d daily IV 2 weeks): 2.31 μg/g Tissue | Measured Concentration of Gd, Mean ([2]; Male rat, Spleen, 0.15 mmol/kg/d daily IV 2 weeks): 0.37 μg/g Tissue | Measured Concentration of Gd, Mean ([2]; Male rat, Spleen, 0.46 mmol/kg/d daily IV 2 weeks): 1.12 μg/g Tissue | Measured Concentration of Gd, Mean ([2]; Male rat, Spleen, 1.39 mmol/kg/d daily IV 2 weeks): 6.04 μg/g Tissue | Gd concentration in other tissues relative to the kidney concentration [2, 3]: < 1/20 | Gd in the brain and muscles [2, 3]: not detected | inhibition of CYP1A2 activity (CYP1A2): did not inhibit | induction of mRNA expression of CYP2B6 (CYP2B6): did not induce | induction on enzyme activity of CYP2B6 (CYP2B6): no induction | average inhibition of the hERG currents (hERG; 30.69 μM): 36.87% ± 6.93% | average inhibition of the hERG currents (hERG; 103.54 μM): 52.19% ± 0.82%

Source: article PMC9444296 (Investigative Radiology, 2022)
